Consider one compound from ChEMBL document CHEMBL1149395, “Beta-substituted cyclohexanecarboxamide: a nonpeptidic framework for the design of potent inhibitors of cathepsin K” (J Med Chem, 2006).

The structures appear in SMILES notation.

The target of data set [1] is Cathepsin (S and K) (Homo sapiens) (UniProt P25774+P43235). The data set can be described thus: Selectivity for Cathepsin S over Cathepsin K. The format is protein assay.
Data set [2] can be described thus: Plasma clearance in squirrel monkey at 1 mL/kg, po. Type of data set: ADME, organism-based, Saimiri sciureus. The procedure, abridged:
(§1)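 Single compounds given orally as suspensions in 1% methocel to animals fasted overnight, dosed in the morning. Oral dosing volumes were 10 mL/kg for rats, 5 mL/kg for dogs and 1 mL/kg for monkeys. Intravenous comparison dosing went via the jugular vein in PEG-200/H₂O (3:2) at 1 mL/kg. Plasma was sampled at regular intervals, precipitated with 1.5 volumes of acetonitrile, centrifuged and analysed by LC-MS.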

Data set [3] can be described thus: Plasma clearance in dog at 5 mL/kg, po. The format is ADME, organism-based, Canis lupus familiaris. The procedure, abridged: as §1
Data set [4] has as its target T1, Cathepsin K (Oryctolagus cuniculus, UniProt P43236).
T1 sequence (P43236 whole entry): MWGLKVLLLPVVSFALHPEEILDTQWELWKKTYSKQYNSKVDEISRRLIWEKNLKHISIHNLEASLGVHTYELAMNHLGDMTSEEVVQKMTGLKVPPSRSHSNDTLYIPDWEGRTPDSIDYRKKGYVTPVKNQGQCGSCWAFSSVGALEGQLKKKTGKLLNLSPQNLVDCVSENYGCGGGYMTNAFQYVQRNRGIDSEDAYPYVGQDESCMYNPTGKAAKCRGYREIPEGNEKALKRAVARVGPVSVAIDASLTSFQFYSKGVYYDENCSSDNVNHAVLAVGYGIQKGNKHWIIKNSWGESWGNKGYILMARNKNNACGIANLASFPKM
The data set can be described thus: Inhibitory activity against rabbit Cathepsin K.

The species named for the next data set is Oryctolagus cuniculus. In words: Effect on degradation of collagen in bovine bone by rabbit osteoclast. Type of data set: functional.
A short description of data set [5]: Plasma clearance in rat at 10 mL/kg, po. The note with it: Sprague-Dawley. The format is ADME, organism-based. The gist of the method: as §1
Data set [6] is described as follows: Oral bioavailability in rats at 10 mL/kg, po. The following applies: Sprague-Dawley, rat, in vivo. The format is ADME, organism-based. The gist of the method: as §1
In data set [7] the target is Cathepsin (B and K) (Homo sapiens) (UniProt P43235+P07858). The data set can be described thus: Selectivity for Cathepsin B over Cathepsin K. The format is protein assay.
Data set [8] has as its target Cathepsin K (Homo sapiens, UniProt P43235). The data set can be described thus: Inhibitory activity against humanized rabbit Cathepsin K.
Data set [9] can be described thus: Oral bioavailability in squirrel monkey at 1 mL/kg, po. The format is ADME, organism-based, Saimiri sciureus. The note with it: in vivo. The gist of the method:
as §1

A short description of data set [10]: Oral bioavailability in dogs at 5 mL/kg, po. The note with it: dog, in vivo. The format is ADME, organism-based, Canis lupus familiaris. The gist of the method: as §1
Data set [11] is described as follows: Half life in squirrel monkey at 1 mL/kg, po. Type of data set: ADME, organism-based, Saimiri sciureus. The note with it: in vivo. The gist of the method:
as §1

The target of data set [12] is Cathepsin (L and K) (Homo sapiens) (UniProt P43235+P07711). In words: Selectivity for Cathepsin L over Cathepsin K. The format is protein assay.
The nature of data set [13]: Half life in rat at 10 mL/kg, po. Type of data set: ADME, organism-based. The following applies: Sprague-Dawley, in vivo. The gist of the method: as §1
Data set [14] can be described thus: Half life in dog at 5 mL/kg, po. Type of data set: ADME, organism-based, Canis lupus familiaris. The following applies: in vivo. The procedure, abridged:
as §1

Chain of Cathepsin (B and K) (Homo sapiens) (P43235 whole entry, looked up, other chains not shown): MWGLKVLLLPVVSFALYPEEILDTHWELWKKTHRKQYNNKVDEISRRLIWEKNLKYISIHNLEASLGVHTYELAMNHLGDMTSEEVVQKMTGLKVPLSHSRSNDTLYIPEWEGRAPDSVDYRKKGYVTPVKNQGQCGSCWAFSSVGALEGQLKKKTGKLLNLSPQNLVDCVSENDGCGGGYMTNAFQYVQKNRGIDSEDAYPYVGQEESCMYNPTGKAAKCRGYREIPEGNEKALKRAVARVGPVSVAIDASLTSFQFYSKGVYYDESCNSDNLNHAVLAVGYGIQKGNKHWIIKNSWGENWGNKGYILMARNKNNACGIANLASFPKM

In general, CL/F refers to clearance divided by bioavailability, as obtained after extravascular dosing. Broadly, the IC50 is the concentration that inhibits the measured activity by half. As a reminder, the bioavailability is the share of a dose that reaches the circulation, judged against a reference dose that is usually intravenous. By half-life is commonly meant the time needed for the level to fall by half in the phase considered. Regarding `CSc1ccc(-c2ccccc2[C@@H]2CCC(F)(F)C[C@H]2C(=O)NCC#N)cc1`, the Selectivity ratio in [1] was 940; in [7] it was above 36000; in data set [12], 780. In addition, the apparent clearance (CL/F) in data set [2] was determined as 17 mL/min/kg; in [3], 3.6 mL/min/kg; in data set [5] it was 8.7 mL/min/kg. The IC50 at Cathepsin K [4] turned out to be 0.32 nM; in the data set filed under Oryctolagus cuniculus it was 16 nM; against Cathepsin K [8], 0.28 nM. The figures for the bioavailability in data set [6], in data set [9] and in data set [10] were 39%, 78% and 55%, respectively. Moreover, the half-life in [11] is 8.8 h; in [13], 3.5 h; in [14], 15 h.
